Source: ChEMBL document CHEMBL1149297 (J Med Chem, 2004)
Activity calls are given as the source filed them. The calls are words filed in the database; no cut-off is given here.

Assays:
[1] = biological target: T1, Neuronal acetylcholine receptor; alpha3/beta4 (Homo sapiens, UniProt P30926+P32297); experiment: Agonist activity at alpha-3-beta-4 nAChR in KXalpha-3-beta-4R2 cells by rubidium efflux assay; format: functional, cell-based
Method in brief: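 KXα3β4R2 cells stably expressing α3β4 nAChRs, grown in MEM/10% FBS with geneticin selection, plated on poly(D-lysine) and grown 48 h at 37 °C to >90% confluence. Loaded with 86Rb+ (2 μCi/well) 4 h at 37 °C, washed in Hepes-buffered saline pH 7.4, then exposed to compound for 2 min. Released 86Rb+ counted by liquid scintillation.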

[2] = biological target: T1, Neuronal acetylcholine receptor; alpha3/beta4; experiment: Agonist activity at alpha-3-beta-4 nAChR in KXalpha-3-beta-4R2 cells by rubidium efflux assay relative to nicotine; format: functional, cell-based; set-up: concentration or dose not given beside the values
Method in brief: (§1)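 KXα3β4R2 cells (stably expressing α3β4 nAChR) grown in selection MEM with 10% FBS and geneticin, plated on poly(D-lysine) and grown 48 h at 37 °C to >90% confluence. Cells were loaded with 86Rb+ (2 μCi/well) for 4 h at 37 °C and washed three times in buffer A (Hepes/NaCl/KCl/MgSO4/CaCl2/glucose, pH 7.4). Compound in buffer A was applied for 2 min, and efflux was counted by liquid scintillation.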

[3] = biological target: T1, Neuronal acetylcholine receptor; alpha3/beta4; experiment: Displacement of [3H]epibatidine from alpha-3-beta-4 nAChR immobilized on liquid chromatographic stationary phases; format: protein-complex assay
[4] = biological target: Neuronal acetylcholine receptor; alpha4/beta2 (Homo sapiens) (UniProt P17787+P43681); experiment: Displacement of [3H]epibatidine from alpha-4-beta-2 nAChR immobilized on liquid chromatographic stationary phases; format: protein-complex assay
[5] = biological target: T1, Neuronal acetylcholine receptor; alpha3/beta4; experiment: Agonist activity at alpha3beta4 nAChR in KXalpha-3-beta-4R2 cells by rubidium efflux assay at 1 mM; format: functional, cell-based; method in brief: as §1

T1 sequence (P30926 whole entry): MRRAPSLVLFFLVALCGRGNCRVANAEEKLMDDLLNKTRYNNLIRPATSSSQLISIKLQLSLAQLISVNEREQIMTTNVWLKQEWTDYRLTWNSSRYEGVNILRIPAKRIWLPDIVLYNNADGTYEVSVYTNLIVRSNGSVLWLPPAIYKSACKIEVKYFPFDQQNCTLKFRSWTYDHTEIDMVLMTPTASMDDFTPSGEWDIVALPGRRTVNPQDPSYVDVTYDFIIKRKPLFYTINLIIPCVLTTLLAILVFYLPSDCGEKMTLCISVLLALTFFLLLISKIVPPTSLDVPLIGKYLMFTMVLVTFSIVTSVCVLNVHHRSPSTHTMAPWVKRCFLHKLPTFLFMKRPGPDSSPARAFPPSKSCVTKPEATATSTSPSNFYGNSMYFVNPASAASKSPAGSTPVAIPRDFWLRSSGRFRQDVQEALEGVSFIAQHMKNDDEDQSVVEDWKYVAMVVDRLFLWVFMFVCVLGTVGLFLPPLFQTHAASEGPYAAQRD
T1 sequence (P32297 whole entry): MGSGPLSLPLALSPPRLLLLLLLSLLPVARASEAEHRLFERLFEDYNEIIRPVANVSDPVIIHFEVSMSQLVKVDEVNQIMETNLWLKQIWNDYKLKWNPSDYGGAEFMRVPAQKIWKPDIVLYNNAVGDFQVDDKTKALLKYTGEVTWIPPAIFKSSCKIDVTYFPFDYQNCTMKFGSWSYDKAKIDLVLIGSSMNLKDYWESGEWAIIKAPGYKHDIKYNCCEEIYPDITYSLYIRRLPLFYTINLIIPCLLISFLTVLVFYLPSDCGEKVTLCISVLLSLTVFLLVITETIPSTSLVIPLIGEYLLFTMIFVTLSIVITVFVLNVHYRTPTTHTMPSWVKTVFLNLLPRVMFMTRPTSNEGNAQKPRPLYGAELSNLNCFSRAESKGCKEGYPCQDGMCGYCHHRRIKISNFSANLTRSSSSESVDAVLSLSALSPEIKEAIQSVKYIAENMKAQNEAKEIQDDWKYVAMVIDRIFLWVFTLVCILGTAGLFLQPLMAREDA

Structure (SMILES) | EC50 [1] [µM] | Activity [2] | Activity [3] [mL] | Activity [4] [mL] | Activity [5]
COC(=O)N1CCC[C@@H]2C[C@@H](Sc3ccccc3)c3cc(Cl)nc(Cl)c3[C@@H]21 | 18.2 | 100% |  |  | 
CN1CCC[C@H]1c1cccnc1 |  | 100% | 0.16 | 0.26 | 
COC(=O)N1CC[C@@H]2C[C@@H](Sc3ccccc3)c3cc(Cl)nc(Cl)c3[C@@H]21 | > 1000 | 10% | -0.04 | 0.17 | inactive
COC(=O)N1CC[C@@H]2C[C@@H](S(=O)(=O)c3ccccc3)c3cc(Cl)nc(Cl)c3[C@@H]21 | > 1000 | 10% | -0.12 | 0.13 | 
COC(=O)N1CC[C@@H]2C=Cc3cc(Cl)nc(Cl)c3[C@@H]21 | 20.8 | 100% | 0.28 | 0.28 | 
Clc1cc2c(c(Cl)n1)[C@@H]1NCC[C@@H]1C[C@H]2Sc1ccccc1 | 26.4 | 35% |  |  | 
Clc1ccc(C2CC3CCC2N3)cn1 (configuration not stated) |  | inactive |  |  | 
COC(=O)N1CCC[C@@H]2C=Cc3cc(Cl)nc(Cl)c3[C@@H]21 | 13.8 | 75% |  |  | 
COC(=O)N1CC[C@@H]2CCc3ccncc3[C@@H]21 |  |  | 0.12 | 0.23 | 
c1cc2c(cn1)[C@@H]1NCCC[C@@H]1CC2 | > 1000 | 10% |  |  | Active
COC(=O)N1CC[C@@H]2CCc3ccnc(Cl)c3[C@@H]21 | > 1000 | 10% | -0.32 | 0.18 | 
